Measurements: ChEMBL document CHEMBL1127787, “1,2,3-Triazole-[2',5'-bis-O-(tert-butyldimethylsilyl)-beta-D- ribofuranosyl]-3'-spiro-5"-(4"-amino-1",2"-oxathiole 2",2"-dioxide) (TSAO) analogues: synthesis and anti-HIV-1 activity” (J Med Chem, 1994)
pEC50: −log10 of the molar value.

Key:
CCRF-CEM [1] = test: Tested for the inhibitory activity of virus induced giant cell formation in HIV-1 infected CEM cells; assay type: functional, cell-based; conditions: Homo sapiens
CCRF-CEM [2] = test: Tested for the inhibitory activity of virus induced giant cell formation in HIV-2 infected CEM cells; assay type: functional, cell-based; conditions: Homo sapiens
Homo sapiens [3] = species on record: Homo sapiens; test: Inhibition of HIV-1Ba-L replication was measured after 14 days postvirus challenge by HIV-p24 ELISA at the dosage of 0.033 uM concentration in human macrophages; assay type: functional; conditions: 336 h
Outline: (§1)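 Human monocyte/macrophages isolated by 5-day adherence to plastic (10^6 cells/well), >95% pure by esterase and Giemsa staining. Infected with 500 minimal infective doses/well of HIV-1/Ba-L. Compound added from 30 min before virus challenge. Virus excess removed at 48 h and medium renewed with compound. Virus production read by p24 ELISA at day 14. Data are the mean of two independent experiments.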

Homo sapiens [4] = species on record: Homo sapiens; test: Inhibition of HIV-1Ba-L replication was measured after 14 days postvirus challenge by HIV-p24 ELISA at the dosage of 0.8 uM concentration in human macrophages; assay type: functional; conditions: 336 h; outline: as §1
Homo sapiens [5] = species on record: Homo sapiens; test: Inhibition of HIV-1Ba-L replication was measured after 14 days postvirus challenge by HIV-p24 ELISA at the dosage of 3.3 uM concentration in human macrophages; assay type: functional; conditions: 336 h; outline: as §1
Homo sapiens [6] = species on record: Homo sapiens; test: Inhibition of HIV-1Ba-L replication was measured after 14 days postvirus challenge by HIV-p24 ELISA at the dosage of 0.16 uM concentration in human macrophages; assay type: functional; conditions: 336 h; outline: as §1
MT4 [7] = test: Tested for the inhibitory activity of HIV-1 infected MT-4 cells; assay type: functional, cell-based; conditions: Homo sapiens
Outline: (§2)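 MT-4 cells (5 × 10^5/mL) grown in RPMI-1640 with 10% FCS, 2 mM L-glutamine and 0.075% NaHCO3. Infected with HIV-1 or HIV-2 at 100 CCID50/mL and mixed with compound dilutions (100 to 0.006 µg/mL). After 5 days viable cells were counted by trypan blue staining. EC50 is the concentration that reduces viable-cell loss in infected cultures by 50%.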

MT4 [8] = test: Tested for the inhibitory activity of HIV-2 infected MT-4 cells; assay type: functional, cell-based; conditions: Homo sapiens; outline: as §2
MT4 [9] = test: Tested for the cytotoxic concentration required to reduce the number of viable mock infected MT-4 cells; assay type: functional; conditions: Homo sapiens
Outline: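 Mock-infected MT-4 cells (5 × 10^5/mL) in RPMI-1640 with 10% FCS were exposed to compound dilutions (100 to 0.006 µg/mL). Viable cells were counted by trypan blue at day 5; about 150-200 cells were counted in controls. CC50 is the concentration that reduces viable cell number by 50%.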

MT4 [10] = test: Tested for the ratio between CC50 (MT-4) to EC50 (MT-4); assay type: functional, Homo sapiens
Homo sapiens [11] = species on record: Homo sapiens; test: Inhibition of HIV-1Ba-L replication was measured after 14 days postvirus challenge by HIV-p24 ELISA at the dosage of 0.034 uM concentration in human macrophages; assay type: functional; conditions: 336 h; outline: as §1
Homo sapiens [12] = species on record: Homo sapiens; test: Inhibition of HIV-1Ba-L replication was measured after 14 days postvirus challenge by HIV-p24 ELISA at the dosage of 0.17 uM concentration in human macrophages; assay type: functional; conditions: 336 h; outline: as §1
Homo sapiens [13] = species on record: Homo sapiens; test: Inhibition of HIV-1Ba-L replication was measured after 14 days postvirus challenge by HIV-p24 ELISA at the dosage of 0.85 uM concentration in human macrophages; assay type: functional; conditions: 336 h; outline: as §1
Homo sapiens [14] = species on record: Homo sapiens; test: Inhibition of HIV-1Ba-L replication was measured after 14 days postvirus challenge by HIV-p24 ELISA at the dosage of 3.4 uM concentration in human macrophages; assay type: functional; conditions: 336 h; outline: as §1

SMILES	pEC50 (CCRF-CEM [1])	pEC50 (CCRF-CEM [2])	inhibition at 0.033 µM (Homo sapiens [3]) [%]	inhibition at 0.8 µM (Homo sapiens [4]) [%]	inhibition at 3.3 µM (Homo sapiens [5]) [%]	inhibition at 0.16 µM (Homo sapiens [6]) [%]	pEC50 (MT4 [7])	pEC50 (MT4 [8])	CC50 (MT4 [9]) [µM]	Ratio (MT4 [10])	inhibition at 0.034 µM (Homo sapiens [11]) [%]	inhibition at 0.17 µM (Homo sapiens [12]) [%]	inhibition at 0.85 µM (Homo sapiens [13]) [%]	inhibition at 3.4 µM (Homo sapiens [14]) [%]
CN(C)C(=O)c1cnnn1[C@@H]1O[C@H](CO[Si](C)(C)C(C)(C)C)[C@@]2(OS(=O)(=O)C=C2N)[C@H]1O[Si](C)(C)C(C)(C)C	6.92	< 5.15	0	> 99	> 99	42	7.22	< 4.52	20	335				
CC(C)(C)[Si](C)(C)OC[C@H]1O[C@@H](n2nncc2CCCCl)[C@H](O[Si](C)(C)C(C)(C)C)[C@]12OS(=O)(=O)C=C2N	6.09	< 5.15					5.72	< 3.79	79	40.6				
COCc1cnnn1[C@@H]1O[C@H](CO[Si](C)(C)C(C)(C)C)[C@@]2(OS(=O)(=O)C=C2N)[C@H]1O[Si](C)(C)C(C)(C)C	6.05	< 4.85					5.62	< 5.15	28	11				

More lines, main results first:

pEC50 (CCRF-CEM [1])	pEC50 (CCRF-CEM [2])	SMILES	inhibition at 0.033 µM (Homo sapiens [3]) [%]	inhibition at 0.8 µM (Homo sapiens [4]) [%]	inhibition at 3.3 µM (Homo sapiens [5]) [%]	inhibition at 0.16 µM (Homo sapiens [6]) [%]	pEC50 (MT4 [7])	pEC50 (MT4 [8])	CC50 (MT4 [9]) [µM]	Ratio (MT4 [10])	inhibition at 0.034 µM (Homo sapiens [11]) [%]	inhibition at 0.17 µM (Homo sapiens [12]) [%]	inhibition at 0.85 µM (Homo sapiens [13]) [%]	inhibition at 3.4 µM (Homo sapiens [14]) [%]
6.27	< 3.78	CCOC(=O)c1cn([C@@H]2O[C@H](CO[Si](C)(C)C(C)(C)C)[C@@]3(OS(=O)(=O)C=C3N)[C@H]2O[Si](C)(C)C(C)(C)C)nn1	0	98	> 99	20	6.10	≤ 3.78	> 165	>209				
4.55	< 4.49	COC(=O)c1cn([C@@H]2O[C@H](CO[Si](C)(C)C(C)(C)C)[C@@]3(OS(=O)(=O)C=C3NC(C)=O)[C@H]2O[Si](C)(C)C(C)(C)C)nn1					≤ 4.49	< 4.49	56	<=1.7				
6.28	< 4.52	COC(=O)c1nnn([C@@H]2O[C@H](CO[Si](C)(C)C(C)(C)C)[C@@]3(OS(=O)(=O)C=C3N)[C@H]2O[Si](C)(C)C(C)(C)C)c1C(=O)OC					6.32	< 3.82	111	231				
< 5.89	< 5.89	CC(C)(C)[Si](C)(C)OC[C@H]1O[C@@H](n2cc(CBr)nn2)[C@H](O[Si](C)(C)C(C)(C)C)[C@]12OS(=O)(=O)C=C2N					≤ 5.19	< 5.19	14	<2.1				
5.89	< 4.46	CCCc1cn([C@@H]2O[C@H](CO[Si](C)(C)C(C)(C)C)[C@@]3(OS(=O)(=O)C=C3N)[C@H]2O[Si](C)(C)C(C)(C)C)nn1					6.04	< 3.77	> 170	>185	0	12	42	67
